According to ChEMBL document CHEMBL4184326, “Development of Thioaryl-Based Matrix Metalloproteinase-12 Inhibitors with Alternative Zinc-Binding Groups: Synthesis, Potentiometric, NMR, and Crystallographic Studies” (J Med Chem, 2018):
pIC50: −log10 of the molar value. Activity calls are given as the source filed them. No cut-off for these calls is given here.

How the values were obtained:
[1] = Metal chelating activity assessed as compound-Zn2+ complex formation at 1:2 metal to compound molar ratio at pH 3 to 8 by potentiometric titration method
Outline: (§1)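 pH-potentiometric titration in 60% w/w DMSO/H2O, 25.0 ± 0.1 °C, I 0.1 M KCl, 0.1 M KOH titrant. Glass electrode calibrated with HCl/KOH via Gran's method. Ligand (4−7) × 10−4 M at Zn:L 0:1, 1:1 and 1:2, in duplicate. pKw 15.75. Constants were fitted in Hyperquad with a Zn(II) hydrolysis model included.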

[2] = Metal chelating activity assessed as compound-Zn2+ complex formation by measuring free metal ion levels at compound to metal molar ratio 10 at pH 6 by potentiometric titration method
[3] = Metal chelating activity assessed as compound-Zn2+ complex formation at 1:1 metal to compound molar ratio at pH 3 to 8 by potentiometric titration method; outline: as §1
[4] = molecular target: Macrophage metalloelastase (Homo sapiens, UniProt P39900); assay: Inhibition of recombinant human MMP-12 using Mca-Lys-Pro-Leu-Gly-Leu-Dap(Dnp)-Ala-Arg-NH2 as substrate preincubated for 3 hrs followed by substrate addition measured every 10 secs for 15 mins by fluorometric assay
[5] = molecular target: 72 kDa type IV collagenase (Homo sapiens, UniProt P08253); assay: Inhibition of recombinant human MMP-2 using Mca-Lys-Pro-Leu-Gly-Leu-Dap(Dnp)-Ala-Arg-NH2 as substrate preincubated for 3 hrs followed by substrate addition measured every 10 secs for 15 mins by fluorometric assay
[6] = molecular target: Matrix metalloproteinase-9 (Homo sapiens, UniProt P14780); assay: Inhibition of recombinant human MMP-9 using Mca-Lys-Pro-Leu-Gly-Leu-Dap(Dnp)-Ala-Arg-NH2 as substrate preincubated for 3 hrs followed by substrate addition measured every 10 secs for 15 mins by fluorometric assay
[7] = Metal chelating activity assessed as compound-Zn2+ complex formation at 1:1 metal to compound molar ratio at pH 3 to 8 by 1H NMR method
[8] = Protonation constant, log K of the compound; format: physicochemical; details: 60% w/w DMSO/H2O; outline: as §1
Interstitial collagenase = molecular target: T1, Interstitial collagenase (Homo sapiens, UniProt P03956); assay: Inhibition of recombinant human MMP-1 using Mca-Lys-Pro-Leu-Gly-Leu-Dap(Dnp)-Ala-Arg-NH2 as substrate preincubated for 3 hrs followed by substrate addition measured every 10 secs for 15 mins by fluorometric assay
T1 sequence (P03956 whole entry): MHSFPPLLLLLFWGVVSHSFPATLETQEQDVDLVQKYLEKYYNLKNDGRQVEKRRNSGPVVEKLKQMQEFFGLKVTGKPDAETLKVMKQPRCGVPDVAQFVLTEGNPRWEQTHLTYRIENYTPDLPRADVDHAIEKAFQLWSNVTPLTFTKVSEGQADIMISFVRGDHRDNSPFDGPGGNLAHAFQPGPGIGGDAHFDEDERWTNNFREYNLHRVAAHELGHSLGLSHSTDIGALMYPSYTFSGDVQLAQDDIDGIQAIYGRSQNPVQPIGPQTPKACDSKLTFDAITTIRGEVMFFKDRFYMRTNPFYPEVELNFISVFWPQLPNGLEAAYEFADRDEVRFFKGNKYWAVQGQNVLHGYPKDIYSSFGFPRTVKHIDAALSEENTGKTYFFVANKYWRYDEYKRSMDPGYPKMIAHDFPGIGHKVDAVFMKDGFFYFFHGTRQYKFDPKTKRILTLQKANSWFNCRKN

Homo sapiens [9] = species: Homo sapiens; assay: Selectivity ratio of IC50 for recombinant human MMP-14 catalytic domain to IC50 for recombinant human MMP-12
Homo sapiens [10] = species: Homo sapiens; assay: Selectivity ratio of IC50 for recombinant human MMP-2 to IC50 for recombinant human MMP-12
Homo sapiens [11] = species: Homo sapiens; assay: Selectivity ratio of IC50 for recombinant human MMP-9 to IC50 for recombinant human MMP-12
[12] = molecular target: Matrix metalloproteinase-14 (Homo sapiens, UniProt P50281); assay: Inhibition of recombinant human MMP-14 catalytic domain using Mca-Lys-Pro-Leu-Gly-Leu-Dap(Dnp)-Ala-Arg-NH2 as substrate preincubated for 3 hrs followed by substrate addition measured every 10 secs for 15 mins by fluorometric assay
[13] = Drug level in KCl/DMSO/water solution treated with 2-(2-((4'-Methoxy-[1,1'-biphenyl]-4-yl)sulfonyl)phenyl)-acetic hydroxamic acid; format: physicochemical; details: buffer

Sequence of 72 kDa type IV collagenase (P08253 whole entry): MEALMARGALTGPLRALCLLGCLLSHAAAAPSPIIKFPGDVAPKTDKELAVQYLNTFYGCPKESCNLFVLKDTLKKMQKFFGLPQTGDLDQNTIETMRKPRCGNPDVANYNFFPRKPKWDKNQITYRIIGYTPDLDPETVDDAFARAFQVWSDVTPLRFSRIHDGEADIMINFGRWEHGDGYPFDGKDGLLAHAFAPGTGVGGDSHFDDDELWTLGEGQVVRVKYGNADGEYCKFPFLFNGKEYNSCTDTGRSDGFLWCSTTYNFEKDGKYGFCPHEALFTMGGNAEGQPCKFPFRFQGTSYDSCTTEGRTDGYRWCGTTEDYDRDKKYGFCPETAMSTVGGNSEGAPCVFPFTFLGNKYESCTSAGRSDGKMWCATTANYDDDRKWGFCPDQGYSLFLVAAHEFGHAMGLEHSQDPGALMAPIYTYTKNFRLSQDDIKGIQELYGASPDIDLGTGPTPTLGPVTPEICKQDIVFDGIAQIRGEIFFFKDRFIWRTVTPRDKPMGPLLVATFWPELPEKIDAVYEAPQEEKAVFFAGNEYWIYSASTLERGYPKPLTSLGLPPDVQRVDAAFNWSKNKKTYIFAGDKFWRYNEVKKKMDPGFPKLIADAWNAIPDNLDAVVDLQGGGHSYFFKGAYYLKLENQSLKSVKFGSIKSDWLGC
Sequence of Macrophage metalloelastase (P39900 whole entry): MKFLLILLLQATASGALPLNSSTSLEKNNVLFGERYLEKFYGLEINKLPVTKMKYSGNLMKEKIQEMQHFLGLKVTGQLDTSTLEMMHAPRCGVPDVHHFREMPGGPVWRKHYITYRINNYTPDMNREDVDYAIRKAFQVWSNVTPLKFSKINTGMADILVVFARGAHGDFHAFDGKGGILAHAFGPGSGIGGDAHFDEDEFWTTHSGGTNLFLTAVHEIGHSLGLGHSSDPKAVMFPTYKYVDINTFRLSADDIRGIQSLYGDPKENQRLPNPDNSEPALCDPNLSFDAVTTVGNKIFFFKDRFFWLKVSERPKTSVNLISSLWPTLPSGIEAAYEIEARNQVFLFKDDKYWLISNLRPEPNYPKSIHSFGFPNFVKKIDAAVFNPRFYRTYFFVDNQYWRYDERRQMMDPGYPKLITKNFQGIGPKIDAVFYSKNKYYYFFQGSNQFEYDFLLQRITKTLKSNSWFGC
Sequence of Matrix metalloproteinase-9 (P14780 whole entry): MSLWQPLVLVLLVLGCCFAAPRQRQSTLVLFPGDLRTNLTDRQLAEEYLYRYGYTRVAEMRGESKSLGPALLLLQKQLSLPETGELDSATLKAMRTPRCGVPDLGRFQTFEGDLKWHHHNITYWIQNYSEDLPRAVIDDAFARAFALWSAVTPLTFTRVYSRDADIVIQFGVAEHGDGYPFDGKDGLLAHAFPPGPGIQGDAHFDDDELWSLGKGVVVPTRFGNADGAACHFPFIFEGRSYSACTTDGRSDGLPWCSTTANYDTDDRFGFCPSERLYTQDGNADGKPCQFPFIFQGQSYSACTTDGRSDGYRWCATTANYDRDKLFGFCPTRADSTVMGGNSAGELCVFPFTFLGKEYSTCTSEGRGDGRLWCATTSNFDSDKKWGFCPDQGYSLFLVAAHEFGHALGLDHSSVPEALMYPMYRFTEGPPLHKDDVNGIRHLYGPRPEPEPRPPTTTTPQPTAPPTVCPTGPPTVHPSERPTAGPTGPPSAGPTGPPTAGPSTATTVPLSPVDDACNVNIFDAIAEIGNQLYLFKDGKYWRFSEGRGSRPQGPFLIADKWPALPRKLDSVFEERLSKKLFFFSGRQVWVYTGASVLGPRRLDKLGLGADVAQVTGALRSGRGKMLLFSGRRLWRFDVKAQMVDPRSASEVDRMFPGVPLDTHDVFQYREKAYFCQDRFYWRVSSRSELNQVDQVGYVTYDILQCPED

SMILES	Activity [1]	log(activity) [2]	Activity [3]	pIC50 [4]	pIC50 [5]	pIC50 [6]	Activity [7]	log K [8]	pIC50 (Interstitial collagenase)	Ratio IC50 (Homo sapiens [9])	Ratio IC50 (Homo sapiens [10])	Ratio IC50 (Homo sapiens [11])	pIC50 [12]	Drug metabolism [13]
COc1ccc(-c2ccc(S(=O)(=O)c3ccccc3C(CCC(=O)O)C(=O)O)cc2)cc1 (centres undefined)	Active	6.14	Active	6.29	5.87	4.84								
COc1ccc(-c2ccc(Sc3ccccc3C(CCC(=O)O)C(=O)O)cc2)cc1 (centres undefined)	Active	6.04	Active	7.59	6.18	5.53								
COc1ccc(-c2ccc(Sc3ccccc3CP(=O)(O)O)cc2)cc1				6.60	6.60	5.95								
COc1ccc(-c2ccc(S(=O)(=O)c3ccccc3CP(=O)(O)O)cc2)cc1				6.22										
COc1ccc(-c2ccc(S(=O)(=O)c3ccccc3CC(=O)NS(C)(=O)=O)cc2)cc1	Active	6.56	Active	5.46	5.44	5.43	Active	5.5						
COc1ccc(-c2ccc(Sc3ccccc3CC(=O)NS(C)(=O)=O)cc2)cc1	inactive	6.1	Active	5.48		4.74	Active	5.5						
COc1ccc(-c2ccc(S(=O)(=O)c3ccccc3CC(=O)NS(=O)(=O)C(F)(F)F)cc2)cc1	inactive	6.91	Active	5.12	5.60	4.61	Active	< 2						
COc1ccc(-c2ccc(Sc3ccccc3C(=O)CS(C)(=O)=O)cc2)cc1				3.64	3.64	3.48								
COc1ccc(-c2ccc(Sc3ccccc3C3CCC(=O)N(O)C3=O)cc2)cc1 (centres undefined)	Active	6.05	Active	7.48	6.17	5.24		9.03 to 9.35	3.59	1200	20	176	4.40	
COc1ccc(-c2ccc(S(=O)(=O)c3ccccc3C3CCC(=O)N(O)C3=O)cc2)cc1 (centres undefined)	Active	6.13	Active	7.40	6.38	5.84		9.03 to 9.35	< 5.00				5.40	
COc1ccc(-c2ccc(S(=O)(=O)c3ccccc3CC(=O)O)cc2)cc1	Active	6.1	Active											Metabolite_Detected
COc1ccc(-c2ccc(Sc3ccccc3CC(=O)NS(=O)(=O)C(F)(F)F)cc2)cc1	inactive	6.75	Active	5.68	4.34	4.30	Active	< 2						
COc1ccc(-c2ccc(S(=O)(=O)c3ccccc3C(=O)CS(C)(=O)=O)cc2)cc1				< 5.00	< 5.00	< 5.00								
COc1ccc(-c2ccc(Sc3ccccc3CC(=O)NO)cc2)cc1	Active	6.04	Active	8.40				10.29	3.60				5.70	
COc1ccc(-c2ccc(Sc3ccccc3CC(=O)O)cc2)cc1	inactive	6.04	Active	7.40										
